ChEMBL document CHEMBL2321662, “Azepines and piperidines with dual norepinephrine dopamine uptake inhibition and antidepressant activity” (ACS Med Chem Lett, 2013)
The source made the active and inactive calls. The calls are words filed in the database; no cut-off is given here.

Key:
[1] = target: Sodium-dependent serotonin transporter (Homo sapiens, UniProt P31645); test: Inhibition of human recombinant SERT expressed in HEK cells; assay type: cell-based, HEK293
How it was run: (§1)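 HEK cells overexpressing human recombinant transporter; uptake inhibition read as block of a fluorescent substrate with a neurotransmitter uptake kit. Values averaged from at least n = 3, up to 2-fold variability.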

[2] = target: Sodium-dependent dopamine transporter (Homo sapiens, UniProt Q01959); test: Inhibition of human recombinant DAT expressed in HEK cells; assay type: cell-based, HEK293
[3] = target: Sodium-dependent noradrenaline transporter (Homo sapiens, UniProt P23975); test: Inhibition of human recombinant NET expressed in HEK cells; assay type: cell-based, HEK293; how it was run: as §1
[4] = Intrinsic clearance in human liver microsomes; assay type: ADME, Microsome; details: read-out: CLH
How it was run: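 Human liver microsomes; intrinsic clearance reported in μL/min/mg.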

Cytochrome P450 2D6 = Cytochrome P450 2D6 (Homo sapiens, UniProt P10635); test: Inhibition of CYP2D6 (unknown origin); assay type: ADME
[5] = target: Voltage-gated inwardly rectifying potassium channel KCNH2 (Homo sapiens, UniProt Q12809); test: Inhibition of human ERG expressed in CHO-K1 cells by electrophysiological assay; assay type: cell-based
Plasma = test: Fraction unbound in Long Evans rat plasma; assay type: ADME, cell-free
[6] = Ratio of drug level in whole brain to plasma in Long Evans rat; assay type: ADME, cell-free; details: whole brain and plasma, read-out: BPR
Rattus norvegicus [7] = test: In vivo NET occupancy in sc dosed Long Evans rat thalamus [3H]-MeNER administered 30 mins before [3H]-MeNER challenge measured after 90 mins; assay type: functional
How it was run: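 Rats received test compound, then 30 min later sc [3H]MeNER as the NET radioligand, counted in thalamus. […] Mean reported; 95% CI typically ± half the mean.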

Rattus norvegicus [8] = species on record: Rattus norvegicus; test: animal or person; assay type: functional, organism-based; details: Long Evans, Striatum
Rattus norvegicus [9] = test: In vivo NET occupancy in sc dosed Long Evans rat thalamus assessed as unbound plasma levels equaling 50% occupancy using [3H]-MeNER administered 30 mins before [3H]-MeNER challenge measured after 90 mins; assay type: functional, organism-based
[10] = Metabolic stability of the compound assessed as GSH adduct formation; assay type: ADME
Rattus norvegicus [11] = test: Antidepressant activity in sc dosed Sprague-Dawley rat assessed as increase of locomotor activity and stereotypic behavior; assay type: functional, organism-based
How it was run: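 Rats were dosed sc. Spontaneous locomotion was scored over the last 15 min of the session: distance traveled from beam breaks, and stereotypy from repeated breaks of the same beam. Data are group means ± SEM, compared with vehicle by one-way ANOVA.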

Rattus norvegicus [12] = test: Antidepressant activity in Sprague-Dawley rat assessed as reduction of immobility time at 0.7 mg/kg, sc measured for 5 mins by forced swimming test; assay type: functional, organism-based; design: dose 0.7 mg/kg
How it was run: (§2)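 Sprague–Dawley rats dosed sc, then scored for immobility time in the forced-swim test. The positive control was desipramine at 15 mg/kg ip. Data are group means ± SEM, compared with vehicle by one-way ANOVA.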

Rattus norvegicus [13] = test: Antidepressant activity in Sprague-Dawley rat assessed as reduction of immobility time at 2.4 to 7.3 mg/kg, sc measured for 5 mins by forced swimming test; assay type: functional, organism-based; how it was run: as §2
Rattus norvegicus [14] = test: In vivo DAT occupancy in sc dosed Long Evans rat striatum using [3H]PE2I administered 30 mins before [3H]PE2I challenge measured after 60 mins
Rattus norvegicus [15] = test: In vivo DAT occupancy in sc dosed Long Evans rat striatum using [3H]-PE2I administered 30 mins before [3H]-PE2I 35428 challenge measured after 60 mins; assay type: functional
How it was run: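 Test compound given sc to rats; 30 min later [3H]PE2I given sc as DAT radioligand, quantified in striatum. […] Mean reported, 95% CI typically ± half the mean.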

Rattus norvegicus [16] = test: In vivo DAT occupancy in sc dosed Long Evans rat striatum assessed as unbound plasma levels equaling 50% occupancy using [3H]WIN 35428 administered 30 mins before [3H]WIN 35428 challenge measured after 60 mins; assay type: functional, organism-based
Rattus norvegicus [17] = test: Antidepressant activity in Sprague-Dawley rat assessed as reduction of immobility time at 1 mg/kg, sc measured for 5 mins by forced swimming test; assay type: functional, organism-based; design: dose 1 mg/kg
How it was run: (§3)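 Rats (Sprague–Dawley) given test compound sc, then scored in forced-swim test for immobility time. Vehicle group comparison; desipramine control dosed 15 mg/kg ip. Data as group means ± SEM; significance vs vehicle by one-way ANOVA.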

Rattus norvegicus [18] = test: Antidepressant activity in Sprague-Dawley rat assessed as reduction of immobility time at 3 to 10 mg/kg, sc measured for 5 mins by forced swimming test; assay type: functional, organism-based; how it was run: as §3
Rattus norvegicus [19] = test: Antidepressant activity in Sprague-Dawley rat assessed as reduction of immobility time at 1 to 30 mg/kg, sc measured for 5 mins by forced swimming test; assay type: functional, organism-based; how it was run: as §2
Rattus norvegicus [20] = test: Antidepressant activity in Sprague-Dawley rat assessed as reduction of immobility time at 0.3 mg/kg, sc measured for 5 mins by forced swimming test; assay type: functional, organism-based; design: dose 0.3 mg/kg; how it was run: as §2

Sequence of Sodium-dependent dopamine transporter (Q01959 whole entry): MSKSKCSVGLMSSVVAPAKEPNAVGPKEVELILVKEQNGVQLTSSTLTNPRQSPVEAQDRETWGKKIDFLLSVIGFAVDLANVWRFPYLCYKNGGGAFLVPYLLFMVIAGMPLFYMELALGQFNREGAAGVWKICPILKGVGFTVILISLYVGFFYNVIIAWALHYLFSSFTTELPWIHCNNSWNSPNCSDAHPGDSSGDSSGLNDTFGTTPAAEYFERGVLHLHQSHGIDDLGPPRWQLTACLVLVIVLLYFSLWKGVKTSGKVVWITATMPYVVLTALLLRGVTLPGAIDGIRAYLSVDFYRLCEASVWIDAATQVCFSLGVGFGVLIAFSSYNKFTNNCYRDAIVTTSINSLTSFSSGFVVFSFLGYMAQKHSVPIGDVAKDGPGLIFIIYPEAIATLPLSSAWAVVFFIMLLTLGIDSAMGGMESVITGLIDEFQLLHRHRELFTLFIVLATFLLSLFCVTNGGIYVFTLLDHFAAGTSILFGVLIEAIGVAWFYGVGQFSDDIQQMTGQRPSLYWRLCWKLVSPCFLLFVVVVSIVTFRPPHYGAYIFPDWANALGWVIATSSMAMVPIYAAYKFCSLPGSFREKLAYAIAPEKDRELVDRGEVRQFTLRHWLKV
Sequence of Sodium-dependent serotonin transporter (P31645 whole entry): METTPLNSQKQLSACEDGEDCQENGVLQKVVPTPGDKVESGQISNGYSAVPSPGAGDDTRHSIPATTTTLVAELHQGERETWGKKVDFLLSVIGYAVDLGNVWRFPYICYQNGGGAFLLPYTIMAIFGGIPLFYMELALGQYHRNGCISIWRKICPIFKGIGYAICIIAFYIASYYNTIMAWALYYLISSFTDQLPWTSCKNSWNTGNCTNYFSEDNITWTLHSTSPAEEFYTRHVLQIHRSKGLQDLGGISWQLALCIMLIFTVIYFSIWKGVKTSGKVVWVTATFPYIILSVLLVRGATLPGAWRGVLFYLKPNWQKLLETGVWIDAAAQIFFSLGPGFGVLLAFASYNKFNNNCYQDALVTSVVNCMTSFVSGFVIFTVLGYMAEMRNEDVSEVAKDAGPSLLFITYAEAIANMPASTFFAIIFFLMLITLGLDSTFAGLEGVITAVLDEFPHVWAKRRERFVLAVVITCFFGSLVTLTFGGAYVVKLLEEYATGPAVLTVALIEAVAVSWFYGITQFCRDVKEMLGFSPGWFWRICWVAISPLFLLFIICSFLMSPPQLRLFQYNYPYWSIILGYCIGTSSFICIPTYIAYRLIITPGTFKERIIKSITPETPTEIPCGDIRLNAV
Sequence of Sodium-dependent noradrenaline transporter (P23975 whole entry): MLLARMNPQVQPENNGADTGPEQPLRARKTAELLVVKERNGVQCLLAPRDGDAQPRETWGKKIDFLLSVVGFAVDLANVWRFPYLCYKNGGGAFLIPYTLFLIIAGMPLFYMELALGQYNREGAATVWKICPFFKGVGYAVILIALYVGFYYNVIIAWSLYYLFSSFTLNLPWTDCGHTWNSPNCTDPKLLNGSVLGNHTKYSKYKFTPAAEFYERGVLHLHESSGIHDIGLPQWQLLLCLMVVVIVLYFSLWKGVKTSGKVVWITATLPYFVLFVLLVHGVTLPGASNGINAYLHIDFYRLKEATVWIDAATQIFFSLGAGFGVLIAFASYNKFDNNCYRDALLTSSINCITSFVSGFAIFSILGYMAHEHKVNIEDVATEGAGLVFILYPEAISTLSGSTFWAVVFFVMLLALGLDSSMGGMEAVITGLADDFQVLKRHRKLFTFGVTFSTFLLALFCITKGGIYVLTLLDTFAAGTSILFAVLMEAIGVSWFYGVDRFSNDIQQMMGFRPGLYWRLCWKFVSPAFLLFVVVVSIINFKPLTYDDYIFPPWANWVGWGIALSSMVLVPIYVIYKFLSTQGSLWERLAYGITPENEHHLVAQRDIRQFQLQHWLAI
Sequence of Cytochrome P450 2D6 (P10635 whole entry): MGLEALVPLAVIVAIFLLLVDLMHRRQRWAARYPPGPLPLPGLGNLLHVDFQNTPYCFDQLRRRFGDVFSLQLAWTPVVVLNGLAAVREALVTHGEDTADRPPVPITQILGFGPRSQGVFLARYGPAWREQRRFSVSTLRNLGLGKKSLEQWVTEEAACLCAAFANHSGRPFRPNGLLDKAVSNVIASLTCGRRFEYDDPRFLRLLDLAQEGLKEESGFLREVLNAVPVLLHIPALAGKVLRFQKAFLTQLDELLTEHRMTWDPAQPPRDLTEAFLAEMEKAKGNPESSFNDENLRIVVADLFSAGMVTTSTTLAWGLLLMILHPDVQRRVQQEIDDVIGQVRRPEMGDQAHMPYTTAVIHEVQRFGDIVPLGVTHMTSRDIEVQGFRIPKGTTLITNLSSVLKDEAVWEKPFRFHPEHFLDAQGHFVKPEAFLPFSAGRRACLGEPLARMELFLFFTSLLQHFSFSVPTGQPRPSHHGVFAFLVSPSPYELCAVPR
Sequence of Voltage-gated inwardly rectifying potassium channel KCNH2 (Q12809 whole entry): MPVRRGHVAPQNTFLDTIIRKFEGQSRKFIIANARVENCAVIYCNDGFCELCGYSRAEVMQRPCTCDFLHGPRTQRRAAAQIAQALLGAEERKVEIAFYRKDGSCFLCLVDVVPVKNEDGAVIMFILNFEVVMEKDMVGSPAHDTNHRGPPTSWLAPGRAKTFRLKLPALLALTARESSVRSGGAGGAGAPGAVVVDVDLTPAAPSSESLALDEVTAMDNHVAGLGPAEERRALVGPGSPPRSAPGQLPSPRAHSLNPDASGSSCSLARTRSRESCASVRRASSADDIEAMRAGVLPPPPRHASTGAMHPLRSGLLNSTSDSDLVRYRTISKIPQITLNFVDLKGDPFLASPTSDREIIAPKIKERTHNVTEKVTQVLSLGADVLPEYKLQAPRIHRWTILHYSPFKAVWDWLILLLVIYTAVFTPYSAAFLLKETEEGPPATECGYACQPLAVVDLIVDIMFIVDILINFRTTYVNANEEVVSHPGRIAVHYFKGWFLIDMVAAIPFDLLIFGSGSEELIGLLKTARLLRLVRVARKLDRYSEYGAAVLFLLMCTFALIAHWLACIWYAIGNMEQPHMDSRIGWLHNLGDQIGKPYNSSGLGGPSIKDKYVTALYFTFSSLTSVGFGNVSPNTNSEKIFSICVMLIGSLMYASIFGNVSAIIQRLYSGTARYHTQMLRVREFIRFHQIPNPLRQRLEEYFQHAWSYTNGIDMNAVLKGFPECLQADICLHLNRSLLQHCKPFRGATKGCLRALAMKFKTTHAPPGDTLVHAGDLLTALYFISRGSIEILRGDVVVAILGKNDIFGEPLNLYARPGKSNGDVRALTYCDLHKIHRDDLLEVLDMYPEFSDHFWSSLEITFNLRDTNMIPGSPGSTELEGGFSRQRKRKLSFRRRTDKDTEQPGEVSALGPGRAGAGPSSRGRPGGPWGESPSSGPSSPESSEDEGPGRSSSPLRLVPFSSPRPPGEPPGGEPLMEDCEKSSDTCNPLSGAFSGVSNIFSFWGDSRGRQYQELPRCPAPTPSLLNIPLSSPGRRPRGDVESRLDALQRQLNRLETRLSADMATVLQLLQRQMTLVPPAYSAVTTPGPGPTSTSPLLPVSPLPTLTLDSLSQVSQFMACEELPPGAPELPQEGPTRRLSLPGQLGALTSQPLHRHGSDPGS

| IC50 (Cytochrome P450 2D6) | Compound | Ki [1] | Ki [2] | Ki [3] | microsomal CLint [4] | IC50 [5] | also measured |
| --- | --- | --- | --- | --- | --- | --- | --- |
|  | CN1CCCCC(c2ccc(Cl)c(Cl)c2)C1 (racemic) | 260 nM | 8 nM | 74 nM |  | 10000 nM |  |
| 7800 nM | C1=CCC(c2cc3ccccc3o2)CNC1 (stereo unspecified) | 240 nM | 23 nM | 46 nM | 83 µL/min/mg | 19000 nM |  |
| 3900 nM | COCCN1CC=CC[C@H](c2ccc(Cl)c(Cl)c2)C1 | 540 nM | 9 nM | 15 nM | 150 µL/min/mg | 5300 nM |  |
|  | CN1CC=CC[C@@H](c2ccc(Cl)c(Cl)c2)C1 | 130 nM | 13 nM | 54 nM | 86 µL/min/mg |  |  |
| > 20000 nM | OCC[C@]1(c2cc3ccccc3o2)CCCNC1 | 230 nM | 6 nM | 4 nM | 22 µL/min/mg |  | Cp(f) (Plasma): 75%; Kp [6]: 5.8; ED50 (Rattus norvegicus [7]): 0.17 mg/kg; EC50 (Rattus norvegicus [8]): 33 nM; EC50 (Rattus norvegicus [9]): 5.6 nM; Stability [10]: Stable; Activity (Rattus norvegicus [11]): inactive; Activity (Rattus norvegicus [12]): inactive; Activity (Rattus norvegicus [13]): Active; ED50 (Rattus norvegicus [14]): 0.8 mg/kg |
|  | Clc1cccc(C2CC=CCNC2)c1 (stereo unspecified) |  | 240 nM | 430 nM |  | > 33000 nM |  |
|  | Cc1cc(C2CC=CCNC2)ccc1Cl (stereo unspecified) |  | 24 nM | 170 nM |  | 26000 nM |  |
| > 20000 nM | OCC[C@@]1(c2ccc(Cl)c(Cl)c2)CCCNC1 | 250 nM | 140 nM | 250 nM | < 4 µL/min/mg | > 33000 nM |  |
|  | Clc1ccc(C2CC=CCNC2)cc1 (stereo unspecified) |  | 25 nM | 250 nM |  | > 31000 nM |  |
|  | CN1CC=CCC(c2ccc(Cl)c(Cl)c2)C1 (racemic) | 100 nM | 5 nM | 57 nM | 57 µL/min/mg |  |  |
| 6600 nM | C1=CCC(c2ccc3ccccc3c2)CNC1 (stereo unspecified) | 63 nM | 10 nM | 25 nM | 94 µL/min/mg |  |  |
| 6700 nM | CN1CC=CCC(c2cc3ccccc3o2)C1 (stereo unspecified) | 800 nM | 60 nM | 120 nM | 97 µL/min/mg | 15000 nM |  |
|  | CN1CC=CC[C@H](c2ccc(Cl)c(Cl)c2)C1 | 83 nM | 3 nM | 12 nM | 51 µL/min/mg |  |  |
| > 20000 nM | OCCN1CC=CC[C@H](c2ccc(Cl)c(Cl)c2)C1 | 150 nM | 37 nM | 12 nM | 52 µL/min/mg | 10000 nM |  |
| > 20000 nM | CN1Cc2c(N)cccc2C(c2ccccc2)C1 (racemic) [NOMIFENSINE] |  |  |  | 37 µL/min/mg | > 27000 nM | Activity (Rattus norvegicus [19]): Active; Cp(f) (Plasma): 60.5%; Kp [6]: 10.1; ED50 (Rattus norvegicus [7]): 0.05 mg/kg; ED50 (Rattus norvegicus [15]): 0.7 mg/kg; Activity (Rattus norvegicus [11]): Dose-dependent effect; Activity (Rattus norvegicus [20]): inactive |
|  | OCC[C@@]1(c2cc3ccccc3o2)CCCNC1 |  | 400 nM | 430 nM |  |  |  |
| > 20000 nM | OCC[C@]1(c2ccc(Cl)c(Cl)c2)CCCNC1 | 42 nM | 9.3 nM | 3.3 nM | < 4 µL/min/mg | > 33000 nM |  |

| Compound | IC50 (Cytochrome P450 2D6) | Ki [1] | Ki [2] | Ki [3] | microsomal CLint [4] | IC50 [5] | also measured |
| --- | --- | --- | --- | --- | --- | --- | --- |
| Clc1ccc([C@@H]2CC=CCNC2)cc1Cl | 3100 nM | 420 nM | 8 nM | 24 nM | 50 µL/min/mg |  |  |
| Fc1ccc(C2CC=CCNC2)cc1Cl (stereo unspecified) | 6400 nM | 1500 nM | 68 nM | 130 nM | 15 µL/min/mg |  |  |
| Clc1ccc(C2CCCCNC2)cc1Cl (racemic) | 2300 nM | 140 nM | 11 nM | 130 nM | 35 µL/min/mg | 6100 nM |  |
| Clc1ccc(C2CC=CCNC2)cc1Cl (racemic) | 5100 nM | 220 nM | 6 nM | 66 nM | 30 µL/min/mg |  |  |
| Clc1ccc([C@H]2CC=CCNC2)cc1Cl | 3900 nM | 220 nM | 6 nM | 17 nM | 33 µL/min/mg |  | Cp(f) (Plasma): 7.7%; Kp [6]: 4.8; ED50 (Rattus norvegicus [7]): 0.5 mg/kg; ED50 (Rattus norvegicus [15]): 0.8 mg/kg; EC50 (Rattus norvegicus [16]): 220 nM; EC50 (Rattus norvegicus [9]): 46 nM; Stability [10]: Stable; Activity (Rattus norvegicus [11]): Dose-dependent effect; Activity (Rattus norvegicus [17]): inactive; Activity (Rattus norvegicus [18]): Active |
| Cc1cc(C2CC=CCN(C)C2)ccc1Cl (stereo unspecified) | 18000 nM | 270 nM | 23 nM | 130 nM | 85 µL/min/mg | 26000 nM |  |
| Cc1ccc(C2CC=CCNC2)cc1Cl (stereo unspecified) | 5600 nM | 600 nM | 49 nM | 83 nM | 100 µL/min/mg | > 27000 nM |  |
